Assay [1] deals with Mycobacterium tuberculosis. The assay is described as follows: Antitubercular activity against Mycobacterium tuberculosis H37Rv. Format: functional. An outline of the steps:
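Broth microdilution against M. tuberculosis H37Rv; MIC read by visual inspection of growth.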

The test system of a further assay is Staphylococcus aureus. Description: Antimicrobial activity against Staphylococcus aureus. The assay is classed as functional, organism-based.
In the next assay the test system is Streptococcus pneumoniae. The assay is described as follows: Antimicrobial activity against Streptococcus pneumoniae. The assay is classed as functional, organism-based.
The test system of another assay is Escherichia coli. The assay is described as follows: Antimicrobial activity against Escherichia coli. Format: functional, organism-based.

The results in this text go back to ChEMBL document CHEMBL1153861, “Synthesis, optimization and structure-activity relationships of 3,5-disubstituted isoxazolines as new anti-tuberculosis agents” (2009).

SMILES strings stand for the structures. In brackets after ≈: the same amount, converted by molar mass. Activity calls are given as the source filed them. The rule behind the calls is not given here.

The term MIC denotes the least concentration at which growth counts as inhibited. Higher therefore signals weaker potency.

On to `CCOC(=O)C1=NOC(c2ccc(N3CCN(Cc4ccc([N+](=O)[O-])cc4)CC3)cc2)C1` (stereo not drawn), for which the lowest concentration to inhibit growth in assay [1] (MIC) was 0.8 µg/mL (≈ 1.82 µM). The outcome in the assay with Staphylococcus aureus, with Streptococcus pneumoniae and in the assay with Escherichia coli was inactive.
On to `O=C(O)C1=NOC(c2ccc(N3CCN(C(=O)NCCc4ccccc4)CC3)cc2)C1` (stereo not drawn), for which the MIC in assay [1] is greater than 200 µg/mL. In addition, the outcome in the assay on Staphylococcus aureus, in the assay with Streptococcus pneumoniae and in the assay on Escherichia coli was inactive.
As to `CCOC(=O)C1=NOC(c2ccc(N3CCN(C(=O)NCCc4ccccc4)CC3)cc2)C1` (stereo not drawn), the MIC in assay [1] came out at 0.8 µg/mL (≈ 1.78 µM). The outcome with Staphylococcus aureus, with Streptococcus pneumoniae and in the assay on Escherichia coli was inactive.
In the case of `CCOC(=O)C1=NOC(c2ccc(N3CCC(Oc4ccc(OC(F)(F)F)cc4)CC3)cc2)C1` (stereo not drawn), the MIC in assay [1] was 25 µg/mL (≈ 52.3 µM). The result in the assay with Staphylococcus aureus, with Streptococcus pneumoniae and in the assay on Escherichia coli was inactive.
As for `CCOC(=O)C1=NOC(c2ccc(N3CCCCC3)cc2)C1` (stereo not drawn), in assay [1], inhibition of growth (MIC) required 6.25 µg/mL (≈ 20.7 µM). For the same molecule, the outcome in the assay with Staphylococcus aureus, in the assay on Streptococcus pneumoniae and with Escherichia coli was inactive.
Take `CCOC(=O)C1=NOC(c2ccc(-c3noc(-c4ccccc4)n3)cc2)C1` (stereo not drawn): in assay [1], the MIC came to 3.12 µg/mL (≈ 8.6 µM). In addition, the outcome in the assay with Staphylococcus aureus, in the assay on Streptococcus pneumoniae and in the assay on Escherichia coli was inactive.
As for `CCOC(=O)C1=NOC(c2ccc(N3CCN(C(=O)OC(C)(C)C)CC3)cc2)C1` (stereo not drawn), in assay [1], the MIC came out at 0.8 µg/mL (≈ 1.98 µM). Also, the result in the assay with Staphylococcus aureus, with Streptococcus pneumoniae and with Escherichia coli was inactive.
With `CCOC(=O)C1=NOC(c2ccc(-c3ccccc3)cc2)C1` (stereo not drawn), in assay [1], the MIC came out at 100 µg/mL (≈ 339 µM). The outcome with Staphylococcus aureus, in the assay on Streptococcus pneumoniae and in the assay on Escherichia coli was inactive.
For the molecule `CCOC(=O)C1=NOC(c2ccc(N3CCOCC3)cc2)C1` (stereo not drawn), the MIC in assay [1] is greater than 200 µg/mL. The outcome with Staphylococcus aureus, with Streptococcus pneumoniae and with Escherichia coli was inactive.
`CCOC(=O)C1=NOC(c2ccc(-c3ncon3)cc2)C1` (stereo not drawn) came in with a minimum inhibitory concentration (MIC) in assay [1] of 50 µg/mL (≈ 174 µM). Moreover, the result in the assay with Staphylococcus aureus, with Streptococcus pneumoniae and in the assay on Escherichia coli was inactive.
Take `CCOC(=O)C1=NOC(c2ccc(N3CCN(C(=O)Nc4ccccc4)CC3)cc2)C1` (stereo not drawn): 6.25 µg/mL (≈ 14.8 µM) was the least that counted as inhibitory in assay [1] (MIC). Besides, the result in the assay with Staphylococcus aureus, in the assay on Streptococcus pneumoniae and with Escherichia coli was inactive.
In assay [1], `NCC1=NOC(c2ccc(N3CCN(Cc4ccccc4)CC3)cc2)C1` (stereo not drawn) returned an MIC of 200 µg/mL (≈ 571 µM). Moreover, the result in the assay on Staphylococcus aureus, in the assay on Streptococcus pneumoniae and in the assay with Escherichia coli was inactive.
In assay [1], `CCOC(=O)C1=NOC(c2ccc(N3CCN(C(=O)OC)CC3)cc2)C1` (stereo not drawn) had an MIC of 1.56 µg/mL (≈ 4.32 µM). For the same molecule, the outcome in the assay with Staphylococcus aureus, in the assay on Streptococcus pneumoniae and with Escherichia coli was inactive.
In assay [1], `CCCNC(=O)C1=NOC(c2ccc(N3CCN(Cc4ccccc4)CC3)cc2)C1` (stereo not drawn) showed an MIC of 200 µg/mL (≈ 492 µM). The outcome in the assay on Staphylococcus aureus, with Streptococcus pneumoniae and in the assay on Escherichia coli was inactive.
In the case of `COC(=O)C1=NOC(c2ccc(N3CCN(Cc4ccccc4)CC3)cc2)C1` (stereo not drawn), in assay [1], the MIC came out at 1.56 µg/mL (≈ 4.11 µM). For the same molecule, the result with Staphylococcus aureus, with Streptococcus pneumoniae and with Escherichia coli was inactive.
In assay [1], `C=CCOC(=O)N1CCN(c2ccc(C3CC(C(=O)OCC)=NO3)cc2)CC1` (stereo not drawn) displayed an MIC of 0.8 µg/mL (≈ 2.06 µM). Besides, the outcome with Staphylococcus aureus, in the assay on Streptococcus pneumoniae and in the assay with Escherichia coli was inactive.
As to `CCCCOC(=O)N1CCN(c2ccc(C3CC(C(=O)O)=NO3)cc2)CC1` (stereo not drawn), the MIC in assay [1] was greater than 200 µg/mL. For the same molecule, the result in the assay on Staphylococcus aureus, in the assay on Streptococcus pneumoniae and in the assay with Escherichia coli was inactive.
As to `CC(=O)NCC1=NOC(c2ccc(N3CCN(Cc4ccccc4)CC3)cc2)C1` (stereo not drawn), the minimal inhibitory concentration (MIC) in assay [1] is greater than 200 µg/mL. Also, the outcome with Staphylococcus aureus, with Streptococcus pneumoniae and in the assay with Escherichia coli was inactive.
In assay [1], `CCCNC(=O)N1CCN(c2ccc(C3CC(C(=O)OCC)=NO3)cc2)CC1` (stereo not drawn) gave an MIC of 25 µg/mL (≈ 64.4 µM). Further, the outcome with Staphylococcus aureus, with Streptococcus pneumoniae and with Escherichia coli was inactive.
In turn, `NNC(=O)C1=NOC(c2ccc(N3CCN(Cc4ccccc4)CC3)cc2)C1` (stereo not drawn) gave an MIC in assay [1] of 50 µg/mL (≈ 132 µM). Also, the outcome in the assay on Staphylococcus aureus, with Streptococcus pneumoniae and in the assay on Escherichia coli was inactive.
In turn, `CCOC(=O)C1=NOC(c2ccc(N3CCN(C(=O)OCC(C)C)CC3)cc2)C1` (stereo not drawn) registered an MIC in assay [1] of 0.8 µg/mL (≈ 1.98 µM). Further, the outcome with Staphylococcus aureus, in the assay on Streptococcus pneumoniae and with Escherichia coli was inactive.
The molecule `C=CCN1CCN(c2ccc(C3CC(C(=O)OCC)=NO3)cc2)CC1` (stereo not drawn) came in with a minimal inhibitory concentration (MIC) in assay [1] of 6.25 µg/mL (≈ 18.2 µM). For the same molecule, the result in the assay with Staphylococcus aureus, with Streptococcus pneumoniae and in the assay on Escherichia coli was inactive.
In assay [1], `OCC1=NOC(c2ccc(N3CCN(Cc4ccccc4)CC3)cc2)C1` (stereo not drawn) yielded an MIC of 200 µg/mL (≈ 569 µM). The outcome in the assay with Staphylococcus aureus, in the assay with Streptococcus pneumoniae and in the assay on Escherichia coli was inactive.
`CCOC(=O)C1=NOC(c2ccc(N3CCN(C(=O)NC(C)C)CC3)cc2)C1` (stereo not drawn) came in with an MIC in assay [1] of 12.5 µg/mL (≈ 32.2 µM). The result in the assay on Staphylococcus aureus, in the assay on Streptococcus pneumoniae and in the assay with Escherichia coli was inactive.
With `CCOC(=O)C1=NOC(c2ccc(N3CCN(CC4CC4)CC3)cc2)C1` (stereo not drawn), 12.5 µg/mL (≈ 35 µM) was the least that counted as inhibitory in assay [1] (MIC). Moreover, the outcome in the assay with Staphylococcus aureus, in the assay on Streptococcus pneumoniae and in the assay on Escherichia coli was inactive.
Consider `[N-]=[N+]=NCC1=NOC(c2ccc(N3CCN(Cc4ccccc4)CC3)cc2)C1` (stereo not drawn), for which inhibition of growth in assay [1] (MIC) required 50 µg/mL (≈ 133 µM). In addition, the result with Staphylococcus aureus, in the assay with Streptococcus pneumoniae and in the assay on Escherichia coli was inactive.
Turning to `CCCCOC(=O)N1CCN(c2ccc(C3CC(C(=O)OCC)=NO3)cc2)CC1` (stereo not drawn), the MIC in assay [1] came to 0.8 µg/mL (≈ 1.98 µM). Besides, the outcome in the assay with Staphylococcus aureus, in the assay on Streptococcus pneumoniae and in the assay with Escherichia coli was inactive.
